Activity calls are given as the source filed them. No cut-off for these calls is given here.
Key:
Marmota monax [1] = assay: Toxicity in Woodchuck hepatitis virus infected woodchuck assessed as increase of serum gamma-glutamyltransferase activity at 15 mg/kg, po qd for 48 weeks; assay type: organism-based; set-up: dose 15 mg/kg, route oral; details: in vivo, 8064 h
Procedure, shortened: (§1)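 Woodchucks chronically infected with WHV, 5 per group, received oral drug once daily in liquid diet for 48 weeks; placebo got diet only. Serum chemistry (GGT, ALP, ALT, AST, SDH, among others) was run 2 weeks pretreatment, at week 0, every other week to week 12, then monthly to week 48. Sampling continued at 2, 4, 6, 8 and 12 weeks post-treatment.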

Marmota monax [2] = assay: Toxicity in Woodchuck hepatitis virus infected woodchuck assessed as increase of liver aspartate aminotransferase activity at 15 mg/kg, po qd for 48 weeks; assay type: organism-based; set-up: dose 15 mg/kg, route oral; details: in vivo, 8064 h; procedure, shortened: as §1
Marmota monax [3] = assay: Toxicity in Woodchuck hepatitis virus infected woodchuck assessed as increase of liver alkaline phosphatase activity at 15 mg/kg, po qd for 48 weeks; assay type: organism-based; set-up: dose 15 mg/kg, route oral; details: in vivo, 8064 h; procedure, shortened: as §1
[4] = system: Woodchuck hepatitis virus; assay: Antiviral activity against Woodchuck hepatitis virus infected in woodchuck assessed as absent of lesion in portal hepatitis at 15 mg/kg, po qd measured on 36th week on 48 weeks study; assay type: functional, organism-based; set-up: dose 15 mg/kg
Procedure, shortened: (§2)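 Chronic WHV-carrier adult woodchucks (inoculated at 3 days of age), 5 per group, dosed orally once daily for 48 weeks by dose syringe, drug in saline suspended in semisynthetic liquid diet; placebo is diet alone. Ultrasound-guided needle liver biopsies under ketamine/xylazine, formalin-fixed, H&E stained; portal and lobular hepatitis graded 0 (absent) to 4 (most severe).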

[5] = system: Woodchuck hepatitis virus; assay: Antiviral activity against Woodchuck hepatitis virus infected in woodchuck assessed as absent of lesion in lobular hepatitis at 15 mg/kg, po qd measured on 12th week on 48 weeks study; assay type: functional, organism-based; set-up: dose 15 mg/kg
Procedure, shortened: (§3)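 Adult chronic WHV-carrier woodchucks (neonatally inoculated), 5 per group, given drug once daily by dose syringe in semisynthetic liquid diet, for 48 weeks; placebo got diet alone. Ultrasound-guided needle liver biopsies under ketamine/xylazine anesthesia at pretreatment, weeks 12, 36, 48 and 12 weeks post-withdrawal. Biopsies were formalin-fixed, paraffin-embedded and H&E stained. Portal and lobular hepatitis were graded 0 (absent) to 4 (most severe).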

Marmota monax [6] = assay: Toxicity in Woodchuck hepatitis virus infected woodchuck assessed as increase of liver alanine aminotransferase activity at 15 mg/kg, po qd measured on 4 to 24 weeks on 48 week study; assay type: organism-based; set-up: dose 15 mg/kg, route oral; details: in vivo; procedure, shortened: as §1
[7] = system: Woodchuck hepatitis virus; assay: Antiviral activity against Woodchuck hepatitis virus infected in woodchuck assessed as absent of lesion in lobular hepatitis at 15 mg/kg, po qd measured on 36th week on 48 weeks study; assay type: functional, organism-based; set-up: dose 15 mg/kg; procedure, shortened: as §2
[8] = system: Woodchuck hepatitis virus; assay: Antiviral activity against Woodchuck hepatitis virus infected in woodchuck assessed as frequency of hepatocytes expressing viral antigen at 15 mg/kg, po qd measured on 12th week on 48 weeks study; assay type: functional, Hepatocyte
Procedure, shortened: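 Chronic WHV-carrier woodchucks, 5 per group, given 15 mg/kg/day orally once daily for 48 weeks in liquid diet; placebo is diet alone. Liver biopsies at pretreatment, weeks 12, 36, 48 and 12 weeks after withdrawal. Cytoplasmic WHsAg staining scored 0–4: 1 ≤1%, 2 ≤2%, 3 ≤5%, 4 ≥10% of hepatocytes.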

[9] = system: Woodchuck hepatitis virus; assay: Antiviral activity against Woodchuck hepatitis virus infected in woodchuck assessed as absent of lesion in portal hepatitis at 15 mg/kg, po qd measured on 12th week on 48 weeks study; assay type: functional, organism-based; set-up: dose 15 mg/kg; procedure, shortened: as §3
[10] = system: Woodchuck hepatitis virus; assay: Antiviral activity against Woodchuck hepatitis virus infected in woodchuck assessed as reduction of viral antigen level in serum at 15 mg/kg, po qd for 48 weeks measured on 60th week (reference value: 3.3 +/- 1.6 log10 ng/ml); assay type: functional
Marmota monax [11] = assay: Toxicity in Woodchuck hepatitis virus infected woodchuck assessed as increase of liver sorbitol dehydrogenase activity at 15 mg/kg, po qd measured on 28 to 48 weeks on 48 week study; assay type: organism-based; set-up: dose 15 mg/kg, route oral; details: in vivo; procedure, shortened: as §1
[12] = system: Woodchuck hepatitis virus; assay: Antiviral activity against Woodchuck hepatitis virus infected in woodchuck assessed as reduction of viral antigen level in serum at 15 mg/kg, po qd for 48 weeks (reference value: 3.8 +/- 1.3 log10 ng/ml); assay type: functional
[13] = system: Woodchuck hepatitis virus; assay: Antiviral activity against Woodchuck hepatitis virus infected in woodchuck assessed as reduction of viral antigen positive hepatocytes at 15 mg/kg, po qd for 48 weeks measured on 60th week (reference value: 26 %); assay type: functional, Hepatocyte; set-up: scale not given: the % may be the effect or the level left
Procedure, shortened: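 Chronic WHV-carrier woodchucks, 5 per group, 15 mg/kg/day oral once daily for 48 weeks in liquid diet. Liver biopsies were taken at pretreatment, weeks 12, 36, 48 and week 60. Percentage of hepatocytes positive for WHcAg was given as group mean ± SD and compared with pretreatment and placebo.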

[14] = system: Woodchuck hepatitis virus; assay: Antiviral activity against Woodchuck hepatitis virus infected in woodchuck assessed as reduction of viral DNA replicative intermediate level per ug of total cell DNA at 15 mg/kg, po qd for 48 weeks (reference value: 995 +/- 736 pg); assay type: functional
Procedure, shortened: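 Chronic WHV-carrier woodchucks, 5 per group, 15 mg/kg/day oral once daily for 48 weeks in liquid diet. Needle liver biopsies were snap-frozen in liquid nitrogen and stored at −70°C. Hepatic WHV DNA replicative intermediates were quantified by Southern blot (pg/μg total cell DNA) and WHV RNA by Northern blot; group means ± SD were compared with pretreatment and placebo.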

[15] = system: Woodchuck hepatitis virus; assay: Antiviral activity against Woodchuck hepatitis virus infected in woodchuck assessed as absent of lobular in portal hepatitis at 15 mg/kg, po qd for 48 weeks; assay type: functional, organism-based; set-up: dose 15 mg/kg; procedure, shortened: as §3
[16] = system: Woodchuck hepatitis virus; assay: Antiviral activity against Woodchuck hepatitis virus infected in woodchuck assessed as absent of lesion in lobular hepatitis at 15 mg/kg, po qd for 48 weeks measured on 60th week; assay type: functional, organism-based; set-up: dose 15 mg/kg; procedure, shortened: as §3

| SMILES | Activity (Marmota monax [1]) | Activity (Marmota monax [2]) | Activity (Marmota monax [3]) | Activity [4] | Activity [5] | Activity (Marmota monax [6]) | Activity [7] | Activity [8] | Activity [9] | Activity [10] | Activity (Marmota monax [11]) | Activity [12] | Activity [13] | Activity [14] | Activity [15] | Activity [16] |
| --- | --- | --- | --- | --- | --- | --- | --- | --- | --- | --- | --- | --- | --- | --- | --- | --- |
| CC(C)OC(=O)OCOP(=O)(CO[C@H](C)Cn1cnc2c(N)ncnc21)OCOC(=O)OC(C)C.O=C(O)/C=C/C(=O)O [TENOFOVIR DISOPROXIL FUMARATE] | Toxic | Toxic | Toxic | Active | Active | Toxic | Active | 0% | Active | 4 log10ng/ml | Toxic | 3.6 log10ng/ml | 39% | 704 pg | – | – |
| CC(C)(C)C(=O)OCOP(=O)(COCCn1cnc2c(N)ncnc21)OCOC(=O)C(C)(C)C [ADEFOVIR DIPIVOXIL] | Toxic | Toxic | Toxic | – | Active | Toxic | Active | 1% | Active | 5 log10ng/ml | Toxic | 4.1 log10ng/ml | 48% | 151 pg | Active | Active |

From ChEMBL document CHEMBL1687712, “Antiviral effects of lamivudine, emtricitabine, adefovir dipivoxil, and tenofovir disoproxil fumarate administered orally alone and in combination to woodchucks with chronic woodchuck hepatitis virus infection” (Antimicrob Agents Chemother, 2008)
